Measurements published in ChEMBL document CHEMBL1926518, “Synthesis of macrolones with central piperazine ring in the linker and its influence on antibacterial activity” (2011).
Values after ≈ are worked out from the molar mass of the structure shown.

How the values were obtained:
Assay type in all cases: functional
Streptococcus pyogenes [1] = experiment: Antibacterial activity against erythromycin-sensitive Streptococcus pyogenes 3565 by broth microdilution technique
How it was run: (§1)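 Streptococcal MICs by CLSI broth microdilution with doubling dilutions, but with 5% horse serum in the medium in place of lysed blood. Before testing, strains were grown on Columbia agar with 5% sheep blood. Values reported in µg/mL.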

Staphylococcus aureus [2] = experiment: Antibacterial activity against erythromycin-sensitive Staphylococcus aureus ATCC 13709 by broth microdilution technique
How it was run: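 MIC by broth microdilution per CLSI guidelines with doubling dilutions of compounds. Before testing, staphylococci were grown on Mueller–Hinton agar. Values reported in µg/mL.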

Streptococcus pyogenes [3] = experiment: Antibacterial activity against inducible macrolide, licosamide and streptogramin-resistant Streptococcus pyogenes Finland 11 by broth microdilution technique
How it was run: (§2)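 MICs were determined by CLSI broth microdilution, with double dilutions of compound. In the streptococcal medium, 5% horse serum replaced lysed blood. Streptococci were grown on Columbia agar with 5% sheep blood before testing. Results are given in µg/mL.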

Moraxella catarrhalis = experiment: Antibacterial activity against Moraxella catarrhalis ATCC 23246 by broth microdilution technique
How it was run: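 MIC by broth microdilution per CLSI guidelines with doubling dilutions of compounds. Before testing, organisms were grown on Columbia agar with 5% sheep blood. Values reported in µg/mL.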

Staphylococcus aureus [4] = experiment: Antibacterial activity against efflux-mediated macrolide-resistant Staphylococcus aureus PK1 by broth microdilution technique
How it was run: (§3)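 MICs were determined by CLSI broth microdilution, with double dilutions of compound. Staphylococci were grown on Mueller–Hinton agar before testing. Results are given in µg/mL.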

Staphylococcus aureus [5] = experiment: Antibacterial activity against inducible macrolide, licosamide and streptogramin-resistant Staphylococcus aureus 90256/97 by broth microdilution technique; how it was run: as §3
Staphylococcus aureus [6] = experiment: Antibacterial activity against constitutive macrolide, licosamide and streptogramin-resistant Staphylococcus aureus PK2 by broth microdilution technique; how it was run: as §3
Streptococcus pneumoniae [7] = experiment: Antibacterial activity against erythromycin-sensitive Streptococcus pneumoniae SP030 by broth microdilution technique; how it was run: as §1
Streptococcus pneumoniae [8] = experiment: Antibacterial activity against efflux-mediated macrolide-resistant Streptococcus pneumoniae Ci137 by broth microdilution technique; how it was run: as §2
Streptococcus pneumoniae [9] = experiment: Antibacterial activity against constitutive macrolide, licosamide and streptogramin-resistant Streptococcus pneumoniae 58 Spain by broth microdilution technique; how it was run: as §2
Streptococcus pyogenes [10] = experiment: Antibacterial activity against constitutive macrolide, licosamide and streptogramin-resistant Streptococcus pyogenes 166 GR-Micro by broth microdilution technique; how it was run: as §2
Streptococcus pneumoniae [11] = experiment: Antibacterial activity against inducible macrolide-resistant, constitutive licosamide and streptogramin-resistant Streptococcus pneumoniae 134 GR-Micro by broth microdilution technique; how it was run: as §2
Streptococcus pyogenes [12] = experiment: Antibacterial activity against efflux-mediated macrolide-resistant Streptococcus pyogenes 3 Finland by broth microdilution technique; how it was run: as §2
Haemophilus influenzae = experiment: Antibacterial activity against Haemophilus influenzae ATCC 49247 by broth microdilution technique
How it was run: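 MIC by broth microdilution per CLSI guidelines with doubling dilutions of compounds. Before testing, organisms were grown on Mueller-Hinton chocolate agar. Values reported in µg/mL.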

| SMILES | MIC (Streptococcus pyogenes [1]) [µg/mL] | MIC (Staphylococcus aureus [2]) [µg/mL] | MIC (Streptococcus pyogenes [3]) [µg/mL] | MIC (Moraxella catarrhalis) [µg/mL] | MIC (Staphylococcus aureus [4]) [µg/mL] | MIC (Staphylococcus aureus [5]) [µg/mL] | MIC (Staphylococcus aureus [6]) [µg/mL] | MIC (Streptococcus pneumoniae [7]) [µg/mL] | MIC (Streptococcus pneumoniae [8]) [µg/mL] | MIC (Streptococcus pneumoniae [9]) [µg/mL] | MIC (Streptococcus pyogenes [10]) [µg/mL] | MIC (Streptococcus pneumoniae [11]) [µg/mL] | MIC (Streptococcus pyogenes [12]) [µg/mL] | MIC (Haemophilus influenzae) [µg/mL] |
| --- | --- | --- | --- | --- | --- | --- | --- | --- | --- | --- | --- | --- | --- | --- |
| CCOC(=O)c1cn(C2CC2)c2ccc(C#CCN3CCN(C(=O)OC(C)(C)C)CC3)cc2c1=O | > 64 | > 64 | > 64 | > 64 | > 64 | > 64 | > 64 | > 64 | > 64 | > 64 | > 64 | > 64 | > 64 | > 64 |
| CCOC(=O)c1cn(C2CC2)c2ccc(CCCN3CCN(CCC(=O)O[C@H]4[C@H](C)O[C@@H](O[C@H]5[C@H](C)[C@@H](O[C@@H]6O[C@H](C)C[C@H](N(C)C)[C@H]6O)[C@](C)(OC)C[C@@H](C)C(=O)[C@H](C)[C@@H](O)[C@](C)(O)[C@@H](CC)OC(=O)[C@@H]5C)C[C@@]4(C)OC)CC3)cc2c1=O | ≤ 0.125 | 4 (≈ 3.37 µM) | 0.5 (≈ 0.422 µM) | 4 (≈ 3.37 µM) | > 64 | > 64 | > 64 | ≤ 0.125 | ≤ 0.125 | 4 (≈ 3.37 µM) | 16 (≈ 13.5 µM) | 16 (≈ 13.5 µM) | ≤ 0.125 | > 64 |
| CC[C@H]1OC(=O)[C@H](C)[C@@H](O[C@H]2C[C@@](C)(OC)[C@@H](OC(=O)CCN3CCN(CC#Cc4ccc5c(c4)c(=O)c(C(=O)O)cn5CC)CC3)[C@H](C)O2)[C@H](C)[C@@H](O[C@@H]2O[C@H](C)C[C@H](N(C)C)[C@H]2O)[C@](C)(O)C[C@@H](C)CN(C)[C@H](C)[C@@H](OC)[C@]1(C)O | ≤ 0.125 | 0.25 (≈ 0.216 µM) | ≤ 0.125 | 0.5 (≈ 0.432 µM) | 0.5 (≈ 0.432 µM) | 8 (≈ 6.92 µM) | > 64 | ≤ 0.125 | ≤ 0.125 | 4 (≈ 3.46 µM) | 16 (≈ 13.8 µM) | 8 (≈ 6.92 µM) | ≤ 0.125 | 1 (≈ 0.865 µM) |
| CCOC(=O)c1cn(CC)c2ccc(/C=C/CN3CCNCC3)cc2c1=O | > 64 | > 64 | > 64 | > 64 | > 64 | > 64 | > 64 | 64 (≈ 173 µM) | > 64 | > 64 | > 64 | > 64 | > 64 | > 64 |
| CCOC(=O)c1cn(C2CC2)c2ccc(C#CCN3CCN(CCC(=O)O[C@H]4[C@H](C)O[C@@H](O[C@H]5[C@H](C)[C@@H](O[C@@H]6O[C@H](C)C[C@H](N(C)C)[C@H]6O)[C@](C)(OC)C[C@@H](C)C(=O)[C@H](C)[C@@H](O)[C@](C)(O)[C@@H](CC)OC(=O)[C@@H]5C)C[C@@]4(C)OC)CC3)cc2c1=O | ≤ 0.125 | 4 (≈ 3.39 µM) | 0.5 (≈ 0.423 µM) | 4 (≈ 3.39 µM) | > 64 | > 64 | > 64 | ≤ 0.125 | ≤ 0.125 | 4 (≈ 3.39 µM) | 16 (≈ 13.5 µM) | 4 (≈ 3.39 µM) | ≤ 0.125 | > 64 |
| CCOC(=O)c1cn(C2CC2)c2ccc(CCCN3CCN(CCC(=O)O[C@H]4[C@H](C)O[C@@H](O[C@H]5[C@H](C)[C@@H](O[C@@H]6O[C@H](C)C[C@H](N(C)C)[C@H]6O)[C@](C)(O)C[C@@H](C)CN(C)[C@H](C)[C@@H](OC)[C@](C)(O)[C@@H](CC)OC(=O)[C@@H]5C)C[C@@]4(C)OC)CC3)cc2c1=O | ≤ 0.125 | 4 (≈ 3.33 µM) | 0.25 (≈ 0.208 µM) |  | > 64 | > 64 | > 64 | ≤ 0.125 | ≤ 0.125 | 32 (≈ 26.7 µM) | 32 (≈ 26.7 µM) | > 64 | 1 (≈ 0.833 µM) | 16 (≈ 13.3 µM) |
| CCOC(=O)c1cn(CC)c2ccc(C#CCN3CCN(CCC(=O)O[C@H]4[C@H](C)O[C@@H](O[C@H]5[C@H](C)[C@@H](O[C@@H]6O[C@H](C)C[C@H](N(C)C)[C@H]6O)[C@](C)(O)C[C@@H](C)CN(C)[C@H](C)[C@@H](O)[C@](C)(O)[C@@H](CC)OC(=O)[C@@H]5C)C[C@@]4(C)OC)CC3)cc2c1=O | ≤ 0.125 | 1 (≈ 0.854 µM) | ≤ 0.125 | 1 (≈ 0.854 µM) | 16 (≈ 13.7 µM) | > 64 | > 64 | ≤ 0.125 | ≤ 0.125 | ≤ 0.125 | 32 (≈ 27.3 µM) | ≤ 0.125 | ≤ 0.125 | 4 (≈ 3.42 µM) |
| CC[C@H]1OC(=O)[C@H](C)[C@@H](O[C@H]2C[C@@](C)(OC)[C@@H](O)[C@H](C)O2)[C@H](C)[C@@H](O[C@@H]2O[C@H](C)C[C@H](N(C)C)[C@H]2O)[C@](C)(O)C[C@@H](C)CN(C)[C@H](C)[C@@H](O)[C@]1(C)O [AZITHROMYCIN] | ≤ 0.125 | 0.5 (≈ 0.668 µM) | 16 (≈ 21.4 µM) | ≤ 0.125 | > 64 | > 64 | > 64 | ≤ 0.125 | 8 (≈ 10.7 µM) | > 64 | > 64 | > 64 | 8 (≈ 10.7 µM) | 1 (≈ 1.34 µM) |
| CCOC(=O)c1cn(CC)c2ccc(C#CCN3CCN(C(=O)OC(C)(C)C)CC3)cc2c1=O | > 64 | > 64 | > 64 | > 64 | > 64 | > 64 | > 64 | > 64 | > 64 | > 64 | > 64 | > 64 | > 64 | > 64 |
| CC[C@H]1OC(=O)[C@H](C)[C@@H](O[C@H]2C[C@@](C)(OC)[C@@H](OCCCN3CCN(CCCc4ccc5c(c4)c(=O)c(C(=O)O)cn5CC)CC3)[C@H](C)O2)[C@H](C)[C@@H](O[C@@H]2O[C@H](C)C[C@H](N(C)C)[C@H]2O)[C@](C)(O)C[C@@H](C)CN(C)[C@H](C)[C@@H](O)[C@]1(C)O | 0.5 (≈ 0.442 µM) | 8 (≈ 7.06 µM) | 4 (≈ 3.53 µM) |  | 32 (≈ 28.3 µM) | > 64 | > 64 | ≤ 0.125 | 0.25 (≈ 0.221 µM) | 8 (≈ 7.06 µM) | > 64 | 32 (≈ 28.3 µM) | 8 (≈ 7.06 µM) | 32 (≈ 28.3 µM) |
| CCOC(=O)c1cn(CC)c2ccc(C#CCN3CCN(CCC(=O)O[C@H]4[C@H](C)O[C@@H](O[C@H]5[C@H](C)[C@@H](O[C@@H]6O[C@H](C)C[C@H](N(C)C)[C@H]6O)[C@](C)(OC)C[C@@H](C)C(=O)[C@H](C)[C@@H](O)[C@](C)(O)[C@@H](CC)OC(=O)[C@@H]5C)C[C@@]4(C)OC)CC3)cc2c1=O | ≤ 0.125 | 0.25 (≈ 0.214 µM) | ≤ 0.125 | 1 (≈ 0.855 µM) | 32 (≈ 27.4 µM) | > 64 | > 64 | ≤ 0.125 | ≤ 0.125 | ≤ 0.125 | 8 (≈ 6.84 µM) | 1 (≈ 0.855 µM) |  | 4 (≈ 3.42 µM) |
